# Laboratory results: ChEMBL document CHEMBL4765230, “Discovery of Orally Efficacious Phosphoinositide 3-Kinase δ Inhibitors with Improved Metabolic Stability” (J Med Chem, 2016)
# Experiments:
# [1] = Chemical stability of the compound at pH 2 phosphate buffer assessed as time required for 90% hydrolytic degradation at 100 ug/ml and 40 degreeC by UPLC-UV analysis; type: physicochemical; conditions: in the assay text read “10% hydrolytic degradation” for “90% hydrolytic degradation”, dose 100 µg/ml
# In short: (§1)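 Compound diluted from acetonitrile or DMSO stock to 100 μg/mL final in 50 mM phosphate buffer, pH 2 (or pH 7), ionic strength 0.15 M NaCl, 40 °C in autosampler. Timed injections analysed by reverse-phase UPLC-UV (220 nm); pseudo-first-order kobs from ln c vs time; t50 and t90 calculated.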
# [2] = Chemical stability assessed as time taken for hydrolytic degradation at pH 2; type: physicochemical; conditions: buffer; in short: as §1
# [3] = molecular target: PI3-kinase p110-alpha/p85-alpha (Homo sapiens, UniProt P42336); assay: Inhibition of human full length PI3K p110alpha/p85alpha using […] as substrate measured after 30 mins by TR-FRET assay; type: protein-complex assay
# Chain of PI3-kinase p110-alpha/p85-alpha (P27986 whole entry): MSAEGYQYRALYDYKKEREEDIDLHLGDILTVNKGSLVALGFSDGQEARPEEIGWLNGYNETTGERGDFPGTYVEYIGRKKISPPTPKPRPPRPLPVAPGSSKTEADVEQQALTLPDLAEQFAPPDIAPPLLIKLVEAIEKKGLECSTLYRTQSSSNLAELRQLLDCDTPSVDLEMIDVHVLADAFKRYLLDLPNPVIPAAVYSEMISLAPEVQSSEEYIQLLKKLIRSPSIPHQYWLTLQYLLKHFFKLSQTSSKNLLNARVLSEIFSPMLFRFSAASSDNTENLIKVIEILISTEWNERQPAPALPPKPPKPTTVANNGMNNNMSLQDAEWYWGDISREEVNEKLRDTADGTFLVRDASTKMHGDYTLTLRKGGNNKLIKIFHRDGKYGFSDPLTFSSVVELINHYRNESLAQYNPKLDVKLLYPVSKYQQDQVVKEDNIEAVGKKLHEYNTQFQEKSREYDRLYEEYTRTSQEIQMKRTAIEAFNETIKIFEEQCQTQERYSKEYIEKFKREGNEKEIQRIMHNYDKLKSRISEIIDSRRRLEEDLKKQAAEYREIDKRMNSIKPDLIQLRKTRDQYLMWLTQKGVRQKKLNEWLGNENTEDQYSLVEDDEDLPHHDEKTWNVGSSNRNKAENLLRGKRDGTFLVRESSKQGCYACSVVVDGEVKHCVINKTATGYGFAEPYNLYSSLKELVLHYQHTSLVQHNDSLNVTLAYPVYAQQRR
# Chain of PI3-kinase p110-alpha/p85-alpha (P42336 whole entry): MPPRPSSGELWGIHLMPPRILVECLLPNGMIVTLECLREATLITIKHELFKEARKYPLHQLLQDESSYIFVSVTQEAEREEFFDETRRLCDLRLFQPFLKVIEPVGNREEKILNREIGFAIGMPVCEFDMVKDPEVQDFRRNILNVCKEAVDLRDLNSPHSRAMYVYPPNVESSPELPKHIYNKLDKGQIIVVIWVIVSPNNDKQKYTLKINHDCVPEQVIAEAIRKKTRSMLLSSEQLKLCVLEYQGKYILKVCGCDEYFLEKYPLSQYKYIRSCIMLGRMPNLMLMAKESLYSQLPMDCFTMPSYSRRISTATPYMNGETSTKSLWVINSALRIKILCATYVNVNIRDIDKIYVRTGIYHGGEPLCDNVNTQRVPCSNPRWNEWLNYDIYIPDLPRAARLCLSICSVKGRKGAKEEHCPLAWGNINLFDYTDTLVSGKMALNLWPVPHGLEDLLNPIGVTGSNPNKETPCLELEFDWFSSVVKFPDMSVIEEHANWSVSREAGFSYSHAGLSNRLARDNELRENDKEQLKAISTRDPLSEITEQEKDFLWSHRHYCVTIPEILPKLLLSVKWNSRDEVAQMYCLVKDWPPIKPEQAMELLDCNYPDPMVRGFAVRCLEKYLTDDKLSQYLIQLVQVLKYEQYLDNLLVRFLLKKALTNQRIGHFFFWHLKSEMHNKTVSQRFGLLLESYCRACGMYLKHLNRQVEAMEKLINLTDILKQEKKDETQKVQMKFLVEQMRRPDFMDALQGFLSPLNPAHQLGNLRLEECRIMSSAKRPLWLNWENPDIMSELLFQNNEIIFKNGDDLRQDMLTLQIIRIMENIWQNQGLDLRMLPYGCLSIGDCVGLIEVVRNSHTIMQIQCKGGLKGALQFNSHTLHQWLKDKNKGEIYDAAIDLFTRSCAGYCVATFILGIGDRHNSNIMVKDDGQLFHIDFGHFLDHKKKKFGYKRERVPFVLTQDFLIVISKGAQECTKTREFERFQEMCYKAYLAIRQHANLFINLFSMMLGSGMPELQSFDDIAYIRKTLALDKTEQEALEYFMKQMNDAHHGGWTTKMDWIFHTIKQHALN
# [4] = Chemical stability of the compound at pH 2 phosphate buffer assessed as time required for 50% hydrolytic degradation at 100 ug/ml and 40 degreeC by UPLC-UV analysis; type: physicochemical; conditions: dose 100 µg/ml, read-out: Time (converted); in short: as §1
# [5] = molecular target: Phosphatidylinositol 4,5-bisphosphate 3-kinase catalytic subunit gamma isoform (Homo sapiens, UniProt P48736); assay: Inhibition of human full length PI3K p110gamma using […] as substrate measured after 30 mins by TR-FRET assay
# Chain of Phosphatidylinositol 4,5-bisphosphate 3-kinase catalytic subunit gamma isoform (P48736 whole entry, canonical isoform): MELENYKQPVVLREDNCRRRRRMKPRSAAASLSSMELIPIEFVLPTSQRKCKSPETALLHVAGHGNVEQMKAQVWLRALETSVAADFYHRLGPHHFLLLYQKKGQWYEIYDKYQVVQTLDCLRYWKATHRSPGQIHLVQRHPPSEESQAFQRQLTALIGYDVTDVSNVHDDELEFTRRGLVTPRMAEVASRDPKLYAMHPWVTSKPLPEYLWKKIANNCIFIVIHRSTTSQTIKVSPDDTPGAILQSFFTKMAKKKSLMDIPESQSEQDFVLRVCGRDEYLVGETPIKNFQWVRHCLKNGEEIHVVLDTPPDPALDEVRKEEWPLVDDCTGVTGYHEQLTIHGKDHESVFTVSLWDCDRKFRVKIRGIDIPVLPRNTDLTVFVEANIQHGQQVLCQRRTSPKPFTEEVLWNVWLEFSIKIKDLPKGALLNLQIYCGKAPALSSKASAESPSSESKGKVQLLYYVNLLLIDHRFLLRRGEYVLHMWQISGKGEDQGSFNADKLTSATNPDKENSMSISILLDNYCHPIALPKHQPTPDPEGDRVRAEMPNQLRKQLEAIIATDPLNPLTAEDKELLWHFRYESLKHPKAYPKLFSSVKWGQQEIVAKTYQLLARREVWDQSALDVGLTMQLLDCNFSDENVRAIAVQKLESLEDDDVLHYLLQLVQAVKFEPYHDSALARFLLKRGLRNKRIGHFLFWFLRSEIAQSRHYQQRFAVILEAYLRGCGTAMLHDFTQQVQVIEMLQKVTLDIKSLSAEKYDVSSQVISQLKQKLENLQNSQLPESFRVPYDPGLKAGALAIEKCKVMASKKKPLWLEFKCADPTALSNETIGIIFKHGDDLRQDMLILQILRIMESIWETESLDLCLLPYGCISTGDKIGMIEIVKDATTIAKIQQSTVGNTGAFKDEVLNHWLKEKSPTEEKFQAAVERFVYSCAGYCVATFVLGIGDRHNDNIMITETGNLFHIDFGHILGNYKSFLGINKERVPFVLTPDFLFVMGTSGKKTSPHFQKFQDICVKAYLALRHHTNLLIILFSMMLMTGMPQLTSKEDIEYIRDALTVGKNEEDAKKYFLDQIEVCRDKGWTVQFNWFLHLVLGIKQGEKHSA
# PI3K p110 beta/p85 alpha = PI3K p110 beta/p85 alpha (Homo sapiens, UniProt P42338); assay: Inhibition of recombinant human full-length N-terminal His-tagged PI3K p110beta/p85alpha using […] as substrate measured after 30 mins by TR-FRET assay; type: protein-complex assay
# Chain of PI3K p110 beta/p85 alpha (P27986 whole entry): as the sequence (P27986 whole entry) above
# Chain of PI3K p110 beta/p85 alpha (P42338 whole entry): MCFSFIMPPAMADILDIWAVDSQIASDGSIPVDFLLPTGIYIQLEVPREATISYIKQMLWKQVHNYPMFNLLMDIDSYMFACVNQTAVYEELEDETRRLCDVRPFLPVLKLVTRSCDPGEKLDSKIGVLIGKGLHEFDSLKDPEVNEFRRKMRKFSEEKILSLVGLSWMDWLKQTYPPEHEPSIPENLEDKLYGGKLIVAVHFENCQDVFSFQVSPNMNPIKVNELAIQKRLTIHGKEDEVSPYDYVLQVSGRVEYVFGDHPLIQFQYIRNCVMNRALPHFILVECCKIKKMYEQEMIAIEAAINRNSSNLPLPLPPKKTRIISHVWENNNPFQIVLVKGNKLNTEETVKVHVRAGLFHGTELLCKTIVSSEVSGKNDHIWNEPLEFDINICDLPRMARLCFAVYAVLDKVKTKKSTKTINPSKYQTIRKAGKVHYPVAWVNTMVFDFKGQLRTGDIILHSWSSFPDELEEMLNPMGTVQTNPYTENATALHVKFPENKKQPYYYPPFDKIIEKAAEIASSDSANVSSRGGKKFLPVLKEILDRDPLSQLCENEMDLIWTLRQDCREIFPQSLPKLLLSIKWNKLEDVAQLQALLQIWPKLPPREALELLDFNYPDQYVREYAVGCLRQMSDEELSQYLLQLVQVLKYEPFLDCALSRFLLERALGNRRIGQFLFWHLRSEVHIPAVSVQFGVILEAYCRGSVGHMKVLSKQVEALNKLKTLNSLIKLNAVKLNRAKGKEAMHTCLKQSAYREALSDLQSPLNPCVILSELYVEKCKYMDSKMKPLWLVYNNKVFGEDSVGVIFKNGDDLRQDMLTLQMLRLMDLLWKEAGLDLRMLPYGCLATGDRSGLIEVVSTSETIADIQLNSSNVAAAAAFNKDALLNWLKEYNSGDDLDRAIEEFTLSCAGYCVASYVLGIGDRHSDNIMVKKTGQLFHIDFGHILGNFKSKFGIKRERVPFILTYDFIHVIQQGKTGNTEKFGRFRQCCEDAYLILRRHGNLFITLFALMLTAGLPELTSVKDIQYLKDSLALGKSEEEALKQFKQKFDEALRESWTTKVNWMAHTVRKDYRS
# [6] = Selectivity index, ratio of IC50 for inhibition of recombinant human full-length N-terminal His-tagged PI3K p110beta/p85alpha to IC50 for inhibition of human full length PI3K p110delta/p85alpha
# [7] = molecular target: T1, Phosphatidylinositol 4,5-bisphosphate 3-kinase catalytic subunit delta isoform (Homo sapiens, UniProt O00329); assay: Inhibition of PI3Kdelta in human whole blood assessed as reduction in anti-FCepsilonR1 mAb-stimulated basophil activation preincubated for 60 mins followed by anti-FCepsilonR1 mAb stimulation and measured after 25 mins by flow cytometry analysis; type: tissue-based
# T1 sequence (O00329 whole entry): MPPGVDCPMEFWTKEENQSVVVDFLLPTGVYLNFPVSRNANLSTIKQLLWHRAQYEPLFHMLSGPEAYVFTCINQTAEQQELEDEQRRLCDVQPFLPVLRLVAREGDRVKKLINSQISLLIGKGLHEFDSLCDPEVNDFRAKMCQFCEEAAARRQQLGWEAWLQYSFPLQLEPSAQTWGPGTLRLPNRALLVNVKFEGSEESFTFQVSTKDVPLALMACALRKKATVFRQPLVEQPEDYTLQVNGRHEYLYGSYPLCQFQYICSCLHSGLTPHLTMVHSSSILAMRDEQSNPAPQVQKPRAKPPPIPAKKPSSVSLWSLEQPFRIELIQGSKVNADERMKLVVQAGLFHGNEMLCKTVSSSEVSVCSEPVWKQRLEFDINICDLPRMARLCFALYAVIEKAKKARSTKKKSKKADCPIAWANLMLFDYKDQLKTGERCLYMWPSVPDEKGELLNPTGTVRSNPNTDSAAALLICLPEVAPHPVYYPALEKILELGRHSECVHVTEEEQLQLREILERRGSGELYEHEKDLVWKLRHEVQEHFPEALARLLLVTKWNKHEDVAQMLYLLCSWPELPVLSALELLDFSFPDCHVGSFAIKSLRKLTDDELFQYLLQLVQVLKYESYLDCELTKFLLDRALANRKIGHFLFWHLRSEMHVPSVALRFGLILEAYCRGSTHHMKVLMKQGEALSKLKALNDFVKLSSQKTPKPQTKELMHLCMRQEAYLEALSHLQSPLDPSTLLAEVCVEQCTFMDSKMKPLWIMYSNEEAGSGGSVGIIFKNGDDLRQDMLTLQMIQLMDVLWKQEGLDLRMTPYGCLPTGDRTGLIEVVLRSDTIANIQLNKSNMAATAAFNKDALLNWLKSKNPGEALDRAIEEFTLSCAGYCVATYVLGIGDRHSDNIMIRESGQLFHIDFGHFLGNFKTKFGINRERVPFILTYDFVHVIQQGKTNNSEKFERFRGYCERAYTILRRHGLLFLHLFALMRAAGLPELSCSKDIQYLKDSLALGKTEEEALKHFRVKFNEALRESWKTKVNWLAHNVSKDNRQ
# [8] = molecular target: PI3-kinase p110-delta/p85-alpha (Homo sapiens, UniProt O00329); assay: Inhibition of human full length PI3K p110delta/p85alpha using […] as substrate measured after 30 mins by TR-FRET assay; type: protein-complex assay
# Chain of PI3-kinase p110-delta/p85-alpha (P27986 whole entry, one chain of several): as the sequence (P27986 whole entry) above
# [9] = Drug degradation at low pH; type: physicochemical; in short: as §1
# [10] = Thermal stability of compound assessed as half life at 40 degreeC measured over 72 hrs by HPLC analysis; type: physicochemical
# [11] = Half life of the compound; type: physicochemical
# [12] = Chemical stability of the compound under aqueous acidic condition; type: physicochemical; conditions: buffer; in short: as §1
# [13] = Selectivity index, ratio of IC50 for inhibition of human full length PI3K p110gamma to IC50 for inhibition of human full length PI3K p110delta/p85alpha
# [14] = Selectivity index, ratio of IC50 for inhibition of human full length PI3K p110alpha/p85alpha to IC50 for inhibition of human full length PI3K p110delta/p85alpha
# [15] = Volume of distribution at steady state in cynomolgus monkey at 1 mg/kg, iv; type: ADME, organism-based, Macaca fascicularis; conditions: in vivo, read-out: Vdss
# [16] = Oral bioavailability in rat at 5 mg/kg; type: ADME, organism-based; conditions: in vivo
# [17] = Half life in dog at 1 mg/kg, iv; type: ADME, organism-based, Canis lupus familiaris; conditions: in vivo
# [18] = Volume of distribution at steady state in rat at 1 mg/kg, iv; type: ADME, organism-based; conditions: in vivo, read-out: Vdss
# In short: (§2)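 Rats and dog received 1 mg/kg intravenously, formulated in 12% w/v Captisol in water. Volume of distribution was taken at steady state from the iv plasma profile. Three animals per dosing route.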
# [19] = Volume of distribution at steady state in dog at 1 mg/kg, iv; type: ADME, organism-based, Canis lupus familiaris; conditions: in vivo, read-out: Vdss; in short: as §2
# [20] = Half life in rat at 1 mg/kg, iv; type: ADME, organism-based; conditions: in vivo
# [21] = Clearance in cynomolgus monkey at 1 mg/kg, iv; type: ADME, organism-based, Macaca fascicularis; conditions: in vivo
# [22] = Half life in cynomolgus monkey at 1 mg/kg, iv; type: ADME, organism-based, Macaca fascicularis; conditions: in vivo
# [23] = Clearance in dog at 1 mg/kg, iv; type: ADME, organism-based, Canis lupus familiaris; conditions: in vivo
# [24] = Clearance in rat at 1 mg/kg, iv; type: ADME, organism-based; conditions: in vivo
# [25] = Drug degradation assessed as acid-mediated compound hydrolysis at 40 degreeC measured at 3 hrs; type: physicochemical; conditions: read-out: Drug degradation; in short: as §1
Time [1],IC50 [3],half-life at 100 ug/ml [4],IC50 [5],IC50 (PI3K p110 beta/p85 alpha),EC50 [7],IC50 [8],SMILES,further results
3.5 h,0.88 µM,1380 min,70 nM,21 nM,–,–,Cc1ccncc1-n1c([C@H](C)Nc2nc(N)nc(N)c2C#N)nc2cccc(Cl)c2c1=O (stereo in doubt; 25),Time [2]: > 3 h
3.1 h,1.6 µM,1200 min,160 nM,350 nM,–,1.3 nM,Cc1ncccc1-n1c([C@H](C)Nc2nc(N)nc(N)c2C#N)nc2cccc(Cl)c2c1=O (stereo in doubt; 23),Time [2]: > 3 h
4.6 h,1.2 µM,1800 min,25 nM,120 nM,–,0.3 nM,Cc1c(F)cncc1-n1c([C@H](C)Nc2nc(N)nc(N)c2C#N)nc2cccc(Cl)c2c1=O (stereo in doubt; 27),half-life [10]: 72.9 days; Time [2]: > 3 h
0.2 h,1.03 µM,162 min,72 nM,100 nM,0.9 nM,–,C[C@H](Nc1nc(N)nc(N)c1C#N)c1nc2cccc(Cl)c2c(=O)n1-c1cccnc1,Vd [15]: 0.5 L/kg; bioavailability [16]: 42%; Ratio IC50 [6]: 160; half-life [17]: 336 min; Vd [18]: 1.9 L/kg; Vd [19]: 0.9 L/kg; Ratio IC50 [13]: 120; half-life [20]: 150 min; clearance [21]: 1.67 mL/min/kg; half-life [22]: 294 min; Ratio IC50 [14]: 1700; clearance [23]: 3.33 mL/min/kg; clearance [24]: 25 mL/min/kg
–,9.7 µM,–,1300 nM,370 nM,–,–,Cc1ccncc1-n1c([C@H](C)Nc2nc(N)nc(N)c2C#N)nc2cccc(Cl)c2c1=O (stereo in doubt; 26),–
–,10 µM,–,6900 nM,1750 nM,–,40 nM,Cc1c(F)cncc1-n1c([C@H](C)Nc2nc(N)nc(N)c2C#N)nc2cccc(Cl)c2c1=O (stereo in doubt; 28),–
–,6.8 µM,–,650 nM,440 nM,–,–,Cc1ncccc1-n1c([C@H](C)Nc2nc(N)nc(N)c2C#N)nc2cccc(Cl)c2c1=O (stereo in doubt; 24),–
–,0.24 µM,21500 min,–,9.4 nM,0.3 nM,–,C[C@H](Nc1nc(N)nc(N)c1C#N)c1nc2cccc(Cl)c2c(=O)n1-c1ccccc1,half-life [11]: 14.9 days; Ratio IC50 [6]: 80; Stabilty [12]: Stable; Ratio IC50 [13]: 60; Ratio IC50 [14]: 2200
–,10 µM,–,830 nM,3000 nM,3 nM,–,COc1cncc(-n2c([C@H](C)Nc3nc(N)nc(N)c3C#N)nc3cccc(Cl)c3c2=O)c1,–

# The remaining lines, values behind:
SMILES,Time [1],IC50 [3],half-life at 100 ug/ml [4],IC50 [5],IC50 (PI3K p110 beta/p85 alpha),EC50 [7],IC50 [8],further results
C[C@H](Nc1nc(N)nc(N)c1C#N)c1nc2cccc(Cl)c2c(=O)n1-c1cncc(F)c1,0.5 h,4.3 µM,216 min,150 nM,740 nM,1.2 nM,1.7 nM,Ratio IC50 [6]: 430; Drug degradation [9]: Active
C[C@H](Nc1nc(N)nc(N)c1C#N)c1nc2c(F)ccc(F)c2c(=O)n1-c1cccnc1,–,4.02 µM,–,940 nM,770 nM,11 nM,–,–
C[C@H](Nc1nc(N)nc(N)c1C#N)c1nc2c(Cl)cccc2c(=O)n1-c1cccnc1,–,3.1 µM,–,1100 nM,390 nM,5 nM,–,–
C[C@H](Nc1nc(N)nc(N)c1C#N)c1nc2cccc(Cl)c2c(=O)n1-c1cncc(C#N)c1,–,8.7 µM,–,700 nM,3100 nM,4 nM,13 nM,–
C[C@H](Nc1nc(N)nc(N)c1C#N)c1nc2cccc(F)c2c(=O)n1-c1cc(F)cc(F)c1,–,–,2040 min,–,–,–,–,half-life [11]: 1.42 days; Ratio IC50 [6]: 650; Stabilty [12]: Stable; Ratio IC50 [13]: 180; Ratio IC50 [14]: 1900
C[C@H](Nc1nc(N)nc(N)c1C#N)c1nc2c(Cl)ccc(Cl)c2c(=O)n1-c1cccnc1,2.3 h,1.3 µM,900 min,330 nM,76 nM,0.9 nM,–,–
C[C@H](Nc1nc(N)nc(N)c1C#N)c1nc2cccc(Cl)c2c(=O)n1-c1cncc(Cl)c1,–,8.3 µM,–,1200 nM,1200 nM,4 nM,–,–
C[C@H](Nc1nc(N)nc(N)c1C#N)c1nc2c(F)ccc(Cl)c2c(=O)n1-c1cncc(F)c1,2.9 h,3.1 µM,1200 min,120 nM,440 nM,0.5 nM,–,bioavailability [16]: 46%; Vd [18]: 1.4 L/kg; Vd [19]: 0.96 L/kg; clearance [23]: 5.17 mL/min/kg; clearance [24]: 17.7 mL/min/kg
C[C@H](Nc1nc(N)nc(N)c1C#N)c1nc2c(F)ccc(Cl)c2c(=O)n1-c1cccnc1,2.8 h,0.77 µM,1140 min,51 nM,46 nM,0.5 nM,–,bioavailability [16]: 24%; degraded at 3 h [25]: 10%; Vd [18]: 3.2 L/kg; Vd [19]: 0.51 L/kg; clearance [23]: 3.5 mL/min/kg; clearance [24]: 26.7 mL/min/kg
CC[C@H](Nc1nc(N)nc(N)c1C#N)c1nc2c(F)ccc(Cl)c2c(=O)n1-c1cccnc1,2.8 h,1.5 µM,1140 min,520 nM,310 nM,2 nM,2 nM,bioavailability [16]: 37%; Vd [18]: 0.54 L/kg; Vd [19]: 0.3 L/kg; clearance [23]: 2.17 mL/min/kg; clearance [24]: 5 mL/min/kg
C[C@H](Nc1nc(N)nc(N)c1C#N)c1nc2cccc(Cl)c2c(=O)n1-c1cncc(C2CC2)c1,–,10 µM,–,2300 nM,2600 nM,7 nM,–,–
C[C@H](Nc1nc(N)nc(N)c1C#N)c1nc2cccc(Cl)c2c(=O)n1-c1cncc(C(F)(F)F)c1,–,10 µM,–,1300 nM,4800 nM,21 nM,17 nM,–
CC[C@H](Nc1nc(N)nc(N)c1C#N)c1nc2cccc(Cl)c2c(=O)n1-c1cccnc1,0.65 h,–,258 min,–,–,–,–,Drug degradation [9]: Active
N#Cc1c(N)nc(N)nc1N[C@H](c1nc2cccc(Cl)c2c(=O)n1-c1cccnc1)C1CC1,0.5 h,–,216 min,–,–,–,–,Drug degradation [9]: Active
